From ChEMBL document CHEMBL2321737, “Selective inhibition of glycosyltransferases by bivalent imidazolium salts” (Bioorg Med Chem, 2013) come the findings set out here.

A word on the inhibition: it is the share of the control response that was lost under treatment. The term IC50 denotes the point on the concentration scale where inhibition reaches its midpoint.

Test [1] concerns the target T1, Beta-1,3-galactosyltransferase 5 (Homo sapiens) (UniProt Q9Y2C3).
T1 sequence (whole entry): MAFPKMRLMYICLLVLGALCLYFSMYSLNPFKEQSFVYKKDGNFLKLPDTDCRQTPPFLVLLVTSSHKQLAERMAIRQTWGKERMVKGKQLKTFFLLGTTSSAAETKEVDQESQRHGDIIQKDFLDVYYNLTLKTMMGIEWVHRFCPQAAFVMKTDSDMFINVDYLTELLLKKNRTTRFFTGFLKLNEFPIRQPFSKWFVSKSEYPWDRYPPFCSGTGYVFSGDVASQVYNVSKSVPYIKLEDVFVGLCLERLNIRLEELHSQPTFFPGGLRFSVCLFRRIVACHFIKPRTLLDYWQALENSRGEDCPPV
The experiment in a line: Inhibition of human recombinant soluble His-tagged beta3-GalT5 expressed in insect cells using GlcNAcbeta-Bn as substrate at 0.5 mM after 1 hr relative to control. Put shortly: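 Soluble His-tagged human β3-GalT5 expressed in insect cells and purified, 0.37 µg. Acceptor 0.5 mM GlcNAcβ-Bn, donor 0.5 mM UDP-Gal, inhibitor 0.5 mM bis-imidazolium salt in 10% ethanol. 1 h at 37 °C. Product isolated on AG1-X8 resin and counted by scintillation. % inhibition versus no-inhibitor control; blanks lacked acceptor. Mean ± SD of replicates.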

The target in test [2] is T2, Beta-1,4-galactosyltransferase 1 (Homo sapiens) (UniProt P15291).
T2 sequence (whole entry): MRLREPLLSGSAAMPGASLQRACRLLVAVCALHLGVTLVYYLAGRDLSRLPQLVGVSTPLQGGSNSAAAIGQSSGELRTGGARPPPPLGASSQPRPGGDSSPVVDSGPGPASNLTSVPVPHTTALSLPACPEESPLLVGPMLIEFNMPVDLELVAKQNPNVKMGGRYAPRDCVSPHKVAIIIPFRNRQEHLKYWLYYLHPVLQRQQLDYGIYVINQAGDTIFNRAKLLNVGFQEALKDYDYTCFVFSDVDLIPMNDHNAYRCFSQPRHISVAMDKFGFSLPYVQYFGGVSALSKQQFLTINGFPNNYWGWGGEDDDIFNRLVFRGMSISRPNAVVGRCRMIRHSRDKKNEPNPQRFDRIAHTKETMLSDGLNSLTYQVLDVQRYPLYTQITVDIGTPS
The experiment in a line: Inhibition of human recombinant soluble His-tagged beta4-GalT1 expressed in Escherichia coli BL21 using GlcNAcbeta-Bn as substrate at 0.5 mM after 1 hr relative to control. Put shortly: (§1)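 Single point at 0.5 mM bis-imidazolium salt, 10% ethanol. Acceptor 0.5 mM GlcNAcβ-Bn, donor 0.5 mM UDP-Gal. […] Enzyme: 0.34 µg His-tagged human β4-GalT1 from BL21, or bovine milk β4-GalT1. Mean ± SD of replicates.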

For test [3], the target named is T3, Beta-1,4-galactosyltransferase 1 (Bos taurus, UniProt P08037).
T3 sequence (P08037 whole entry): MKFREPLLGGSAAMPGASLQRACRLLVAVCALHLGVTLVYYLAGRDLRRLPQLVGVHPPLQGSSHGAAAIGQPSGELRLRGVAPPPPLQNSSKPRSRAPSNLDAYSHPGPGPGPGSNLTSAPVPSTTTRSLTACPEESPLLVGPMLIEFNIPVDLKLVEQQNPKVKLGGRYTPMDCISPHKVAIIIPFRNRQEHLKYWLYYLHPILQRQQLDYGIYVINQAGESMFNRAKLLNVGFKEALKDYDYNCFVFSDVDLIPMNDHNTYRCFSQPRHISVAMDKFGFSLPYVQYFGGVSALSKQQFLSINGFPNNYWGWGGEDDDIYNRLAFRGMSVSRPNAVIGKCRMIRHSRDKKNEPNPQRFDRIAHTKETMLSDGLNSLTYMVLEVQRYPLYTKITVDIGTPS
The experiment in a line: Inhibition of bovine milk beta4-GalT1 using GlcNAcbeta-Bn as substrate after 1 hr relative to control. The essentials:
(§2)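 Dose-response series of bis-imidazolium salt in 10% ethanol, 0.5 mM GlcNAcβ-Bn acceptor, 0.5 mM UDP-Gal donor. 1 h at 37 °C. Product isolated on AG1-X8 anion-exchange resin (chloride form) with water elution, then scintillation counting. Controls lacked acceptor or inhibitor. IC50 fitted from inhibition curves. Enzyme source: bovine milk β4-GalT1 or bacterially expressed, purified human β4-GalT1.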

Test [4] has as its target T4, Beta-1,4-galactosyltransferase 1 (Homo sapiens, UniProt P15291).
T4 sequence (P15291 whole entry): T2 sequence (whole entry)
The experiment in a line: Inhibition of human recombinant soluble His-tagged beta4-GalT1 expressed in Escherichia coli BL21 using GlcNAcbeta-Bn as substrate after 1 hr relative to control. Put shortly: as §2

Test [5] concerns the target Beta-1,3-galactosyltransferase 5 (Homo sapiens) (UniProt Q9Y2C3). The experiment in a line: Inhibition of human recombinant soluble His-tagged beta3-GalT5 expressed in insect cells using GlcNAcbeta-Bn as substrate after 1 hr.
The target in test [6] is T5, Alpha-1,6-mannosyl-glycoprotein 2-beta-N-acetylglucosaminyltransferase (Homo sapiens) (UniProt Q10469).
T5 sequence (whole entry): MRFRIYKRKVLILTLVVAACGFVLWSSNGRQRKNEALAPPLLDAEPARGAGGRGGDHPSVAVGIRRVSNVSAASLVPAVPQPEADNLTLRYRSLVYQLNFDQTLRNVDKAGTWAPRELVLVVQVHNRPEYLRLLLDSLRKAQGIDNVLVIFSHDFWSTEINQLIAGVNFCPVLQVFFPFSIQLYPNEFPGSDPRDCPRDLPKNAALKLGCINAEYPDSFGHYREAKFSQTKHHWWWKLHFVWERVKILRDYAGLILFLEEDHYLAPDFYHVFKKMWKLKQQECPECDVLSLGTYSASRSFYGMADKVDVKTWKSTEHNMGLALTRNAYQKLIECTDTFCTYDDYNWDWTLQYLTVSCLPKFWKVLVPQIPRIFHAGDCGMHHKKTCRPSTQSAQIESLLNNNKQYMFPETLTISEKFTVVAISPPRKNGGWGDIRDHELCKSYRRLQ
The test can be described thus: Inhibition of human GNT2 […] using GnMan3-octyl as substrate at 0.5 mM after 1 hr in presence of phosphatidylcholine.

For test [7], the species on record is Homo sapiens. The experiment in a line: Inhibition of human C2GnT2 using GlcNAcbeta3GalNAcalpha-pnp as substrate at 0.5 mM after 1 hr in presence of phosphatidylcholine.
For test [8], the species on record is Homo sapiens. The test can be described thus: Inhibition of human C2GnT2 using Galbeta3GalNAcalpha-Bn as substrate at 0.5 mM after 1 hr in presence of phosphatidylcholine.
In test [9] the target is T6, Beta-1,3-galactosyl-O-glycosyl-glycoprotein beta-1,6-N-acetylglucosaminyltransferase (Homo sapiens) (UniProt Q02742).
T6 sequence (whole entry): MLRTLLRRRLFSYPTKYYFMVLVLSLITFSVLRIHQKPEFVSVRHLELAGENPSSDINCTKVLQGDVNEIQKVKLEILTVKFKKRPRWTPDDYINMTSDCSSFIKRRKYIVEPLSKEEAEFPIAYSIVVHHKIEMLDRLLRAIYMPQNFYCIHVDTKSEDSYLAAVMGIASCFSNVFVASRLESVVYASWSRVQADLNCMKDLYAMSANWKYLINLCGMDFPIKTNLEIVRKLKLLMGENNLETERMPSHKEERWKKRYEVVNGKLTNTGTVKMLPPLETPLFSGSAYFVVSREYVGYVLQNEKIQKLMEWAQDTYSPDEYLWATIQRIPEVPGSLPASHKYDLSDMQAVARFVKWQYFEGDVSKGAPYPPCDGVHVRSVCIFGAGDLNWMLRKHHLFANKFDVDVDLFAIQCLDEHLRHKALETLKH
The test can be described thus: Inhibition of human C2GnT1 using Galbeta3GalNAcalpha-Bn as substrate at 0.5 mM after 1 hr in presence of phosphatidylcholine.

Test [10] has as its target Glycoprotein-N-acetylgalactosamine 3-beta-galactosyltransferase 1 (Homo sapiens) (UniProt Q9NS00). The experiment in a line: Inhibition of human C1GalT Gal-transferase using GalNAcalpha-Bn as substrate at 0.5 mM after 1 hr in presence of phosphatidylcholine.
In test [11] the target is T7, Acetylgalactosaminyl-O-glycosyl-glycoprotein beta-1,3-N-acetylglucosaminyltransferase (Homo sapiens) (UniProt Q6ZMB0).
T7 sequence (whole entry): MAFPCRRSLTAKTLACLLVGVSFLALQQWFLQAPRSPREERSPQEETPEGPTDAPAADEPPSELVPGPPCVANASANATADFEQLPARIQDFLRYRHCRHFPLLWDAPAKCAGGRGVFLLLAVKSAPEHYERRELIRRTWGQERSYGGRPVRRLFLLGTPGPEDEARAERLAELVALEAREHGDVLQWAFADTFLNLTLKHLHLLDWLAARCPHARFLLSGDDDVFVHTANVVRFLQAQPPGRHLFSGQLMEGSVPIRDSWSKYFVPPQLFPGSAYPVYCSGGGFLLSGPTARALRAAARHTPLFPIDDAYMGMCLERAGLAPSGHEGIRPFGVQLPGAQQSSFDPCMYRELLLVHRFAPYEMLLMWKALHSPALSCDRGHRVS
The experiment in a line: Inhibition of human B3GnT6 using GalNAcalpha-Bn as substrate at 0.5 mM after 1 hr in presence of phosphatidylcholine.

The species named for another test is Bos taurus. The test can be described thus: Inhibition of bovine polypeptide GalNAcT1 using AQPTPPP as substrate at 0.5 mM after 1 hr relative to control.
The target in test [12] is T8, Beta-1,4-galactosyltransferase 1 (Bos taurus) (UniProt P08037).
T8 sequence (whole entry): T3 sequence (P08037 whole entry)
The test can be described thus: Inhibition of bovine milk beta4-GalT1 using GlcNAcbeta-Bn as substrate at 0.5 mM after 1 hr relative to control. Put shortly: as §1

Each structure is given as a SMILES string.

Sequence of Glycoprotein-N-acetylgalactosamine 3-beta-galactosyltransferase 1 (Homo sapiens) (Q9NS00 whole entry): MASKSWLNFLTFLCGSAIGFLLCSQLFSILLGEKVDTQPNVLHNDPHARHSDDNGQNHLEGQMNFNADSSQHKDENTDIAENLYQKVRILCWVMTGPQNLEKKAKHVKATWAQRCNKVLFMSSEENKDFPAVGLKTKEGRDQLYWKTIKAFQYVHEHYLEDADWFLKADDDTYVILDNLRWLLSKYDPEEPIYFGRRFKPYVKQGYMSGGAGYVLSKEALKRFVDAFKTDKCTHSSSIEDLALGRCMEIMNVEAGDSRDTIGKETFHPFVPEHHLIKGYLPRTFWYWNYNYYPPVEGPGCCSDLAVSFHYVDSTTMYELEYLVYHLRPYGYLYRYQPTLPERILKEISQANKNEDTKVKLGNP

In the case of `c1cn(CCCCCCCCCCCCCCCCCCn2ccnc2)cn1`, the inhibition in test [1] and in test [2] was below 1% each time.

For `C[n+]1ccn(CCCCCCCCCCn2cc[n+](C)c2)c1`, the inhibition in [1] and in [2] was below 1% throughout.

With `c1cn(CCCCCCCCCCCCCn2ccnc2)cn1`, the inhibition in test [1] and in test [2] was below 1% in each case.

On to `C[n+]1ccn(CCCCCCCCCCCCCCCCCCCCn2cc[n+](C)c2)c1` [listing 1 of 2 here], for which the IC50 in test [3] amounted to 730 µM; in test [4], 1960 µM; in [5], 440 µM.

Take `C[n+]1ccn(CCCCCCn2cc[n+](C)c2)c1`: the inhibition in test [1] and in [2] was below 1% in each case.

Turning to `C[n+]1ccn(CCCCCCCCCCCCn2cc[n+](C)c2)c1`, the inhibition in test [1] and in [2] was below 1% throughout.

For `C[n+]1ccn(CCCCCCCCCCCCCn2cc[n+](C)c2)c1`, the inhibition in test [1] and in [2] was below 1% in each case.

As to `c1cn(CCCCCCCCCCCCCCCn2ccnc2)cn1`, the inhibition in [1] and in test [2] was below 1% each time.

For the compound `c1cn(CCCCCCCCCCCCCCn2ccnc2)cn1`, the inhibition in [1] and in [2] was below 1% throughout.

`c1cn(CCCCCCCCCCCCCCCCCCCCn2ccnc2)cn1`: the inhibition in test [1] and in [2] was below 1% in each case.

With `C[n+]1ccn(CCCCCCCCCCCn2cc[n+](C)c2)c1`, the inhibition in test [1] and in test [2] was below 1% throughout.

Consider `c1cn(CCCCn2ccnc2)cn1`, for which the inhibition in [1] and in test [2] was below 1% each time.

Consider `c1cn(CCCCCCCCCCCCn2ccnc2)cn1`, for which the inhibition in test [1] and in test [2] was below 1% each time.

Consider `C[n+]1ccn(CCCCCCCCCCCCCCn2cc[n+](C)c2)c1`, for which the inhibition in [1] and in test [2] was below 1% throughout.

`C[n+]1ccn(CCCCn2cc[n+](C)c2)c1`: the inhibition in test [1] and in test [2] was below 1% each time.

For `C[n+]1ccn(CCCCCCCCCCCCCCCCCCCCCCn2cc[n+](C)c2)c1`, the inhibition is below 1% in test [6]; below 1% in the test filed under Homo sapiens [7]; below 1% in the test filed under Homo sapiens [8]; 100% in test [9]; below 1% in test [10]; 78% in test [11]. The inhibition in [1] turned out to be 95%; in the test filed under Bos taurus it was 100%; in test [2], 78%; in [12], 78%. Besides, in test [5], the IC50 was 400 µM.

Turning to `c1cn(CCCCCCCCCCn2ccnc2)cn1`, the inhibition in test [1] and in [2] was below 1% each time.

On to `C[n+]1ccn(CCCCCCCCCCCCCCCCn2cc[n+](C)c2)c1`, for which the inhibition in [1] and in [2] was below 1% throughout.

On to `c1cn(CCCCCCCCn2ccnc2)cn1`, for which the inhibition in test [1] and in test [2] was below 1% each time.

Regarding `C[n+]1ccn(CCCCCCCCn2cc[n+](C)c2)c1`, the inhibition in test [1] and in [2] was below 1% throughout.

Regarding `C[n+]1ccn(CCCCCCCCCCCCCCCCCCCCn2cc[n+](C)c2)c1` [listing 2 of 2 here], the half-inhibitory concentration (IC50) in test [5] stood at 420 µM.

As to `C[n+]1ccn(CCCCCCCCCCCCCCCn2cc[n+](C)c2)c1`, the inhibition in test [1] and in test [2] was below 1% each time.

On to `c1cn(CCCCCCn2ccnc2)cn1`, for which the inhibition in test [1] and in [2] was below 1% throughout.

For `c1cn(CCCCCCCCCCCCCCCCn2ccnc2)cn1`, the inhibition in test [1] and in test [2] was below 1% each time.

Regarding `c1cn(CCCCCCCCCCCn2ccnc2)cn1`, the inhibition in test [1] and in [2] was below 1% in each case.

On to `C[n+]1ccn(CCCCCCCCCCCCCCCCCCn2cc[n+](C)c2)c1`, for which the inhibition in test [1] is below 5%; in [2], below 1%.
